An excerpt weighted towards active compounds, which were near 4.3% of everything screened.
PREPL inhibitor: human PREPL enzyme inhibition. Q4J6C6. recombinant PREPL, fluorescence polarization activity-based probe. inhibition, % at 5.96 µM. 0.68% of 320,000 active. AID 2751; in the data active = inhibition above about 43%
SUMO HTRF inh: blocks human SUMOylation mediated by UBC9. P63279. HTRF SUMOylation assay, SAE1/SAE2 + UBC9, in vitro. inhibition, % at 35 µM. 0.36% of 290,000 active. AID 2006; in the data active = inhibition above about 50%, passing the limit was not always enough
Target sequence (P63279 whole entry, looked up): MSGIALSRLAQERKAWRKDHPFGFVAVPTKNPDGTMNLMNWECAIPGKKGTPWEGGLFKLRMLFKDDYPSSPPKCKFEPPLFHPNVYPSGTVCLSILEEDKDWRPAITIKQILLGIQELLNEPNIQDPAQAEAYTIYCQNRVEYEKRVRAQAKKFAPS
Rin1-Abl PPI inh: human Rin1-Abl interaction inhibition | inhibition, % at 7.35 µM | 0.4% of 360,000 active | TR-FRET Rin1/Abl binding, biochemical; in the data active = inhibition above about 5%, passing the limit was not always enough
UBC13 polyUb: blocks human UBC13 polyubiquitin chain formation; inhibition, % at 20 µM; TR-FRET; P61088; 0.47% of 330,000 active; in the data active = inhibition above about 45%, passing the limit was not always enough
Target sequence (P61088 whole entry, looked up): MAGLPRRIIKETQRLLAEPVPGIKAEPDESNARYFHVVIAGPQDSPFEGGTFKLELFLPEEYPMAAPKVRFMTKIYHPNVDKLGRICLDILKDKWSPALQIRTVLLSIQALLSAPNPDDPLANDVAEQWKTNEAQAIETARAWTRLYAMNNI
RBBP9 inhibitor: human RBBP9 hydrolase inhibition; O75884; recombinant RBBP9, FP-Rh probe fluorescence polarization; inhibition, % at 7.94 µM; 0.2% of 220,000 active; AID 1515;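 active = inhibition above the campaign mean of all tested compounds plus 3 SD, cut at about 14% in these data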
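System: RBBP9 protein / Quantity: 2.5 µM RBBP9 dispensing solution, before mixing / Also added: Serine-hydrolase probe FP-Rh, 375 nM pre-mixing / Dosing: 7.94 µM single dose, 0.794% DMSO / Timing: enzyme-compound preincubation 30 min, then probe labeling 45 min, 25 °C / Signal: FP readout at 525/598 nm / Controls: DMSO-treated enzyme wells and wells lacking RBBP9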
ALR H2O2 inh: inhibitors of human sulfhydryl oxidase ALR | AID 485317 | purified ALR, DTT oxidation, H2O2 HRP-luminol luminescence | inhibition, % (concentration not given with the values) | 3.8% of 290,000 active;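 active = mean replicate inhibition above about 79%, with every replicate also reaching it, limit read from the data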
Target sequence (P55789 whole entry, looked up): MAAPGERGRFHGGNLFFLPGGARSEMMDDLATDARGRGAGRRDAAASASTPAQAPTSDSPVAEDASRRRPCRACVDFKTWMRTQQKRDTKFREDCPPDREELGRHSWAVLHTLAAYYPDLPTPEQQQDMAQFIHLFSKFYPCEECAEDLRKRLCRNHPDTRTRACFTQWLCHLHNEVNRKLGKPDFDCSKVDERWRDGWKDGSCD
Hits are given with their value; . = inactive; / = not tested or not shown.

SMILES	PREPL inhibitor	SUMO HTRF inh	Rin1-Abl PPI inh	UBC13 polyUb	RBBP9 inhibitor	ALR H2O2 inh
Cc1ccc(-c2nc3ncccn3c2Nc2ccc3c(c2)OCCO3)cc1	.	.	.	.	.	96
Cc1ccc(-n2c(SCC(=O)NC3CCS(=O)(=O)C3)nc3ccccc3c2=O)cc1C (centres undefined)	.	/	.	.	/	.
COc1cccc2sc3ccc(NCc4ccc5c(c4)OCO5)cc3c(=O)c12	.	.	.	.	/	92
CC(=O)NC(CC(=O)N1CCCC1)c1ccccc1 (centres undefined)	.	.	.	.	/	.
COc1ccc(-n2c(Cc3cccn3C)nnc2SCC(=O)Nc2ccccc2C)cc1	.	.	.	.	.	.
COc1ccc(NC2CCCN(C(=O)CCN3CCCC3=O)C2)cc1OC (centres undefined)	.	.	.	.	/	98.9
CC(=O)Nc1cccc(C(=O)OC(C)C(=O)NC(=O)NC2CCCCC2)c1 (centres undefined)	.	/	.	.	/	.
Cc1ccc(-c2nnn(CC(=O)N(c3ccccc3)C(C(=O)NCC3CCCO3)c3cccs3)n2)o1 (centres undefined)	.	.	.	.	.	.
Cc1ccc(C(=C2C3C=CC2C2C(=O)NC(=O)C32)c2ccc(C)cc2)cc1 (centres undefined)	.	.	.	.	.	.
CC(C)Sc1ccccc1C(=O)Nc1ccc2c(c1)n(C)c(=O)n2C	/	.	.	.	/	.
Cc1cc(C)nc(NS(=O)(=O)c2ccc(NC(=O)Nc3ccccc3)cc2)n1	.	.	.	.	.	.
Cn1cc(CN2CCCC(C(=O)Nc3ccc(-c4cccc(F)c4)cc3)C2)cn1 (centres undefined)	.	.	.	.	/	.
O=C(COc1ccccc1)OCC(=O)c1c[nH]c2ccccc12	.	/	.	.	/	.
CCOC(=O)C(CSCC(=O)c1ccc(Cl)cc1)NC(=O)OC(C)(C)C (centres undefined)	.	.	.	.	.	/
Cc1ccccc1NCC(=O)N/N=C\c1ccc2c(c1)OCO2	.	.	.	.	.	94
COc1ccc(C(CNC(=O)c2ccc(-c3ccccc3Cl)o2)N2CCCC2)cc1 (centres undefined)	/	/	.	/	/	/
NC(=O)c1c(NC(=O)c2ccc(F)cc2Cl)sc2c1CCC2	.	.	.	.	/	93
COc1cc(C=NNC(=O)c2ccc(NS(=O)(=O)c3cccs3)cc2)cc(Br)c1O	.	/	.	.	/	78
COc1cccc(N2CCN(c3ccc4nnc(CCC(=O)N5CCC(C)CC5)n4n3)CC2)c1	.	.	.	.	/	99
N#Cc1ccc(COC(=O)CSc2nnc(N)s2)cc1	.	.	.	.	.	97
O=C(COc1ccc2c(-c3ccccc3)cc(=O)oc2c1)Nc1cccnc1	.	.	.	.	/	.
N#Cc1cc(-c2ccccc2)nc(Oc2ccccc2)n1	.	.	.	.	.	.
O=[N+]([O-])c1ccc2c(c1)CNc1ccccc1O2	.	.	.	.	.	99
C#CCSc1ncc(S(=O)(=O)c2ccccc2)c(=O)[nH]1	.	.	.	.	.	/
CCOC(=O)CSc1nnnn1-c1cc(OC)c(Cl)cc1OC	.	.	.	.	.	.
SMILES	PREPL inhibitor	SUMO HTRF inh	Rin1-Abl PPI inh	UBC13 polyUb	RBBP9 inhibitor	ALR H2O2 inh
CN(C)c1ccc(C(=S)N2CCN(c3ccc([N+](=O)[O-])cc3)CC2)cc1	.	.	.	.	.	.
O=C1CSC(c2ccccn2)N1c1cccc(Cl)c1 (centres undefined)	.	.	.	.	.	99.2
Cc1cc(C)cc(N(CC(=O)NCc2ccco2)S(=O)(=O)c2c(C)noc2C)c1	.	.	.	.	.	86
O=C(Nc1ccc(NC(=O)c2ccc(Cl)cc2Cl)cc1)c1ccc2c(c1)OCO2	.	.	.	.	/	.
Nc1ccc2nc(COc3ccccc3)[nH]c2c1	.	.	.	.	/	91.1
CCc1nnc(NC(=O)CSc2nnc(Cc3cc(=O)[nH]c(=O)[nH]3)n2-c2cccc(OC)c2)s1	.	.	.	.	.	96
COc1ccccc1C(CNC(=O)c1cccc(S(=O)(=O)Nc2ccc(C)cc2)c1)N(C)C (centres undefined)	.	.	.	.	/	.
C[C@H](O)[C@@H]1C(=O)N2CCc3ccc(-c4ccccc4)cc3[C@@H]2C[C@@H]1N(C)C(=S)Nc1ccc(F)cc1	/	/	.	/	/	/
Cc1cccc(NC(=O)C2CCCN(S(=O)(=O)c3cccs3)C2)c1C (centres undefined)	.	.	.	.	/	.
CC(=O)N1CCC2(CC1)NC(=O)N(c1ccccc1)N2	.	.	.	.	.	98.2
CCc1nnc(NS(=O)(=O)c2ccc(NC(=O)/C=C/c3ccc(F)cc3)cc2)s1	.	.	.	.	.	98
Cc1c(Cl)cccc1NS(=O)(=O)c1ccc2c(c1)C1C=CCC1C(c1ccc(C(=O)O)cc1)N2 (centres undefined)	.	96.6	9.2	.	.	98.0
Nc1cc(N)nc(SCC(=O)c2ccccc2)n1	.	.	.	.	.	98.7
O=C(CSc1nc2ccccc2[nH]1)Nc1nc(-c2ccc(Br)cc2)cs1	.	.	.	.	.	98
COc1ccc(N2CCN(c3nc4ccc(C)cn4c(=O)c3C=O)CC2)cc1	.	.	.	.	.	81
CC(C)(C)CN1CCN(CC#Cc2ccccc2)CC1CCO (centres undefined)	.	.	.	.	/	/
CC(=O)c1c[nH]c(C(=O)NCc2ccccc2Cl)c1	.	.	.	.	/	.
Cc1ccc(NC2CCCN(C(=O)CCCN3CCCCC3=O)C2)cc1C (centres undefined)	.	.	.	.	/	98.5
CC(C)C(=O)N1CCN(c2ccccc2N)CC1	.	.	.	.	.	99
Cc1cc(NCc2ccccn2)nc2ccccc12	.	.	.	.	.	84
CCN(CC)CCCn1c2c(c(SCC(=O)Nc3ccccc3Cl)nc1=O)CCC2	.	/	.	.	/	98
CN(C)c1ccc(CN(C(=O)c2cccs2)C2CCS(=O)(=O)C2)cc1 (centres undefined)	.	.	.	.	/	93
CC(C)/C=C(/C(=O)c1ccc(Cl)cc1Cl)n1cncn1	.	.	.	.	/	97
O=S(=O)(c1ccc(Cl)nc1)N1CCC(Cc2ccccc2)CC1	.	/	.	.	/	99
CCC(=O)OCCNc1cc(Sc2nccn2C)c2nonc2c1[N+](=O)[O-]	.	.	.	/	.	97.1
SMILES	PREPL inhibitor	SUMO HTRF inh	Rin1-Abl PPI inh	UBC13 polyUb	RBBP9 inhibitor	ALR H2O2 inh
CC(=O)N1CCN(C(=O)CCNS(=O)(=O)c2ccccc2)CC1	.	/	.	.	/	.
Nc1nc(SCc2ccccc2)c2ncn(C3CCCO3)c2n1 (centres undefined)	/	/	.	/	/	/
COc1cc(/C=N/NC(=O)c2nc3ccccn3c2C)cc(OC)c1O	.	.	.	.	.	99
CCN(Cc1ccncc1)S(=O)(=O)c1ccc(C(C)=O)cc1	.	.	.	.	.	90
CC(=O)Nc1ccc(S(=O)(=O)Nc2ccc(Nc3ccccc3)cc2)cc1	.	.	.	.	/	99
COc1ccccc1C(=O)Nc1cc(-c2ccc(C)cc2)no1	.	.	.	.	/	.
CN1CCN(c2ccc(C(F)(F)F)cc2NC(=O)c2ccco2)CC1	.	.	.	.	/	.
Cc1c(OC(C)C(=O)N[C@H](C(=O)O)c2ccccc2)ccc2c3c(c(=O)oc12)CCCC3 (some centres undefined)	.	.	.	.	/	96
O=C(COc1ccccc1Cl)Nc1cc(NC(=O)COc2ccccc2Cl)cc(C(=O)O)c1	/	.	.	.	/	.
